Measurements as given in ChEMBL document CHEMBL1144868, “Modulation of P-glycoprotein-mediated multidrug resistance by flavonoid derivatives and analogues” (2003).

How the values were obtained:
Type in all cases: functional, Homo sapiens
K562 [1] = assay: Rhodamine-123 accumulation in K562 cells with or without expression of PGP protein at a concentration of 0.01 uM
Procedure, shortened: (§1)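 K562R (adriamycin-resistant, Pgp-expressing) cells, kept under continuous 10^-6 M adriamycin, were washed twice and suspended at 10⁶ cells/mL in RPMI. Modulator was added for 15 min at 37 °C, then rhodamine-123 at 0.05 µg/mL final for 1 h at 37 °C. Fluorescence at […] was read by flow cytometry in arbitrary units, as the mean of at least 3 independent experiments.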

K562 [2] = assay: Rhodamine-123 accumulation in K562 cells with or without expression of PGP protein at a concentration of 1 uM; procedure, shortened: as §1
K562 [3] = assay: Rhodamine-123 accumulation in K562 cells with or without expression of PGP protein at a concentration of 1 nM; procedure, shortened: as §1
K562 [4] = assay: Rhodamine-123 accumulation in K562 cells with or without expression of PGP protein at a concentration of 0.1 uM; procedure, shortened: as §1

Which Rhodamine-123 accumulation (K562 [1]) does the source give for O=C(c1cc(=O)c2c(O)cccc2o1)N1CCOCC1 here?
The Rhodamine-123 accumulation was 41 arbitrary units.

What about the Rhodamine-123 accumulation (K562 [2]) of the same compound?
Its Rhodamine-123 accumulation is 42 arbitrary units.

And the Rhodamine-123 accumulation (K562 [3])?
The Rhodamine-123 accumulation was 39 arbitrary units.

And the Rhodamine-123 accumulation (K562 [4])?
Its Rhodamine-123 accumulation is 44 arbitrary units.

How did the Rhodamine-123 accumulation (K562 [1]) turn out when COc1cc(OC)c2c(O)c(-c3ccccc3)cnc2c1 was run?
Its Rhodamine-123 accumulation is 43 arbitrary units.

What about the Rhodamine-123 accumulation (K562 [2]) of the same compound?
The Rhodamine-123 accumulation was 82 arbitrary units.

What about the Rhodamine-123 accumulation (K562 [3]) of the same compound?
Its Rhodamine-123 accumulation is 36 arbitrary units.

And the Rhodamine-123 accumulation (K562 [4])?
Its Rhodamine-123 accumulation is 55 arbitrary units.

With O=C(NCc1ccc(Cl)cc1)c1cc(=O)c2c(O)cccc2o1 as the compound, how does the Rhodamine-123 accumulation (K562 [1]) read?
Its Rhodamine-123 accumulation is 42 arbitrary units.

And the Rhodamine-123 accumulation (K562 [2])?
Its Rhodamine-123 accumulation is 46 arbitrary units.

And the Rhodamine-123 accumulation (K562 [3])?
Its Rhodamine-123 accumulation is 50 arbitrary units.

And the Rhodamine-123 accumulation (K562 [4])?
The Rhodamine-123 accumulation was 45 arbitrary units.

With CC(=O)N1CCN(C(=O)c2cc(=O)c3c(O)cccc3o2)CC1 as the compound, how does the Rhodamine-123 accumulation (K562 [1]) read?
Its Rhodamine-123 accumulation is 43 arbitrary units.

And the Rhodamine-123 accumulation (K562 [2])?
The Rhodamine-123 accumulation was 38 arbitrary units.

What about the Rhodamine-123 accumulation (K562 [3]) of the same compound?
Its Rhodamine-123 accumulation is 41 arbitrary units.

What about the Rhodamine-123 accumulation (K562 [4]) of the same compound?
The Rhodamine-123 accumulation was 37 arbitrary units.

Which results are given for O=C(c1cc(=O)c2c(O)cccc2o1)N1CCN(Cc2ccccc2)CC1?
Rhodamine-123 accumulation (K562 [1]): 72 arbitrary units; Rhodamine-123 accumulation (K562 [2]): 136 arbitrary units; Rhodamine-123 accumulation (K562 [3]): 45 arbitrary units; Rhodamine-123 accumulation (K562 [4]): 95 arbitrary units

What does the source list for CCN1CCN(C(=O)c2cc(=O)c3c(O)cccc3o2)CC1?
Rhodamine-123 accumulation (K562 [1]): 44 arbitrary units; Rhodamine-123 accumulation (K562 [2]): 85 arbitrary units; Rhodamine-123 accumulation (K562 [3]): 40 arbitrary units; Rhodamine-123 accumulation (K562 [4]): 47 arbitrary units

For O=C(c1ccccc1)N1CCN(C(=O)c2cc(=O)c3c(O)cccc3o2)CC1, which Rhodamine-123 accumulation (K562 [1]) is on record?
Its Rhodamine-123 accumulation is 45 arbitrary units.

What about the Rhodamine-123 accumulation (K562 [2]) of the same compound?
The Rhodamine-123 accumulation was 42 arbitrary units.

And the Rhodamine-123 accumulation (K562 [3])?
Its Rhodamine-123 accumulation is 38 arbitrary units.

And the Rhodamine-123 accumulation (K562 [4])?
The Rhodamine-123 accumulation was 47 arbitrary units.

What does the source list for O=C(c1cc(=O)c2c(O)cccc2o1)N1CCN(c2ccccc2)CC1?
Rhodamine-123 accumulation (K562 [1]): 40 arbitrary units; Rhodamine-123 accumulation (K562 [2]): 82 arbitrary units; Rhodamine-123 accumulation (K562 [3]): 39 arbitrary units; Rhodamine-123 accumulation (K562 [4]): 57 arbitrary units

What does the source list for C/C=C/C[C@@H](C)[C@@H](O)[C@H]1C(=O)N[C@@H](CC)C(=O)N(C)CC(=O)N(C)[C@@H](CC(C)C)C(=O)N[C@@H](C(C)C)C(=O)N(C)[C@@H](CC(C)C)C(=O)N[C@@H](C)C(=O)N[C@H](C)C(=O)N(C)[C@@H](CC(C)C)C(=O)N(C)[C@@H](CC(C)C)C(=O)N(C)[C@@H](C(C)C)C(=O)N1C [CYCLOSPORINE]?
Rhodamine-123 accumulation (K562 [1]): 80 arbitrary units; Rhodamine-123 accumulation (K562 [2]): 102 arbitrary units; Rhodamine-123 accumulation (K562 [3]): 72 arbitrary units; Rhodamine-123 accumulation (K562 [4]): 87 arbitrary units

Which Rhodamine-123 accumulation (K562 [1]) does the source give for COc1cc(OC)c2c(=O)c(-c3ccccc3)coc2c1 [5,7-DIMETHOXYISOFLAVONE] here?
Its Rhodamine-123 accumulation is 54 arbitrary units.

What about the Rhodamine-123 accumulation (K562 [2]) of the same compound?
The Rhodamine-123 accumulation was 49 arbitrary units.

What about the Rhodamine-123 accumulation (K562 [3]) of the same compound?
Its Rhodamine-123 accumulation is 40 arbitrary units.

And the Rhodamine-123 accumulation (K562 [4])?
The Rhodamine-123 accumulation was 46 arbitrary units.

Which Rhodamine-123 accumulation (K562 [1]) does the source give for CN1CCN(C(=O)c2cc(=O)c3c(O)cccc3o2)CC1 here?
The Rhodamine-123 accumulation was 134 arbitrary units.

What about the Rhodamine-123 accumulation (K562 [2]) of the same compound?
The Rhodamine-123 accumulation was 207 arbitrary units.

And the Rhodamine-123 accumulation (K562 [3])?
The Rhodamine-123 accumulation was 76 arbitrary units.

And the Rhodamine-123 accumulation (K562 [4])?
Its Rhodamine-123 accumulation is 138 arbitrary units.

Which Rhodamine-123 accumulation (K562 [1]) does the source give for O=C(c1cc(=O)c2c(O)cccc2o1)N1CCCCC1 here?
Its Rhodamine-123 accumulation is 46 arbitrary units.

And the Rhodamine-123 accumulation (K562 [2])?
The Rhodamine-123 accumulation was 45 arbitrary units.

What about the Rhodamine-123 accumulation (K562 [3]) of the same compound?
Its Rhodamine-123 accumulation is 43 arbitrary units.

What about the Rhodamine-123 accumulation (K562 [4]) of the same compound?
Its Rhodamine-123 accumulation is 44 arbitrary units.

How did the Rhodamine-123 accumulation (K562 [1]) turn out when COc1cc(OC)c2c(c1)O/C(=C\c1ccccc1)C2=O was run?
The Rhodamine-123 accumulation was 178 arbitrary units.

And the Rhodamine-123 accumulation (K562 [2])?
Its Rhodamine-123 accumulation is 249 arbitrary units.

What about the Rhodamine-123 accumulation (K562 [3]) of the same compound?
The Rhodamine-123 accumulation was 40 arbitrary units.

What about the Rhodamine-123 accumulation (K562 [4]) of the same compound?
The Rhodamine-123 accumulation was 203 arbitrary units.
